Measured values of several laboratories.
Compare with care: the assays were run in different laboratories.
Target: Activin receptor type-2A (ACVR2A, Homo sapiens, UniProt P27037)

With `CN(C)c1ncc(F)c(-c2cnn3ncccc23)n1` the remaining binding was 95% (binding; 1 µM).
For `COc1ncc2cc3ccccc3nc2c1C#N`, the remaining binding was 85% (cell-free assay, competition with immobilised ligand; 5 µM).
`O=C(c1ccc(Nc2ncc(Cl)c(-c3ccc(Cl)s3)n2)cc1)N1CCC(N2CCCC2)CC1` gave a remaining binding of 71% (binding, competition with immobilised ligand; 1 µM).
With `c1cncc(-c2cccc(Nc3nccc(NC4CCCCC4)n3)c2)c1` the remaining binding was 70% (binding, competition with immobilised ligand; 10 µM).
With `CCN1CCN(Cc2ccc(C(=O)Nc3ccc(C)c(Oc4ccc5c(c4)CC(=O)N5)c3)cc2C(F)(F)F)CC1` the remaining binding was 100% (binding, competition with immobilised ligand; 1 µM).
For `Cc1cnc(Nc2ccc(C(=O)N3CCC(N4CCCC4)CC3)cc2)nc1-c1cc2ccccc2s1`, the remaining binding was 69% (binding, competition with immobilised ligand; 1 µM).
`CC1=C(C#N)C(c2ccc3c(c2)c(NC(=O)c2ccccc2C)nn3C)C(C#N)=C(C)N1` gave a remaining binding of 97% (cell-free assay, competition with immobilised ligand; 1 µM).
With `C[C@H]1CCN(c2nccc(-c3cnn4ncccc34)n2)C1` the remaining binding was 96% (binding; 1 µM).
For `O=C1CCc2cc(Nc3cc(OC4CCOCC4)c([N+](=O)[O-])cc3Cl)ccc2N1`, the remaining binding was 81% (cell-free assay, competition with immobilised ligand; 1 µM).
For `CN(C)c1nccc(-c2cnc3ncccn23)n1`, the remaining binding was 100% (binding; 1 µM).
`O=C(NCc1ncc(C(F)(F)F)cc1Cl)c1ccc2c(c1)C1(CCS(=O)(=O)CC1)[C@@H](C1CC1)N2S(=O)(=O)c1ccc(F)cc1` gave a remaining binding of 100% (cell-free assay, competition with immobilised ligand; 1 µM).
For `N[C@@H]1CCN(c2nccc(-c3cnn4ncccc34)n2)C1`, the remaining binding was 100% (binding; 1 µM).
With `O=C(NCCCN1CCOCC1)c1ccc(Nc2ncc(Cl)c(-c3ccc(Cl)s3)n2)cc1` the remaining binding was 90% (binding, competition with immobilised ligand; 1 µM).
With `F[C@@H]1CCN(c2nccc(-c3cnn4ncccc34)n2)C1` the remaining binding was 100% (binding; 1 µM).
`CN(C)CC#Cc1ccc(OCCCc2sc(N3CCc4cccc(C(=O)Nc5nc6ccccc6s5)c4C3)nc2C(=O)O)c(F)c1` gave a remaining binding of 94% (cell-free assay, competition with immobilised ligand; 1 µM).
With `O=C(NCC1CCOCC1)c1n[nH]cc1NC(=O)c1c(F)cccc1F` the remaining binding was 85% (binding, competition with immobilised ligand; 1 µM).
`CN([C@@H]1CCc2c(CC(=O)O)c3ccccc3n2C1)S(=O)(=O)c1ccc(F)cc1` has a remaining binding of 100% (cell-free assay, competition with immobilised ligand; 1 µM).
For `FC(F)(F)Oc1cccc(-c2cnc3ccc(-c4ccncc4)nn23)c1`, the remaining binding was 77% (cell-free assay, competition with immobilised ligand; 5 µM).
`O=c1nc(-c2ccccn2)sc2ccccc12` gave a remaining binding of 91% (cell-free assay, competition with immobilised ligand; 1 µM).
`COc1cnc(Nc2cccc(S(N)(=O)=O)c2)nc1N1CCN(c2ccccc2)CC1` gave a remaining binding of 97% (binding, competition with immobilised ligand; 1 µM).
The remaining binding of `COc1ccnn2ncc(-c3ccnc(N(C)C)n3)c12` is reported as 100% (binding; 1 µM).
With `C=CC(=O)N1CCC(C(=O)NCC(=O)N2CCN(c3nc(-c4cnc(N)nc4C(F)F)nc(N4CCOCC4)n3)CC2)CC1` the remaining binding was 86% (binding, competition with immobilised ligand; 1 µM).
